Data from PMC5019276 (International Journal of Nanomedicine, 2016).
Values after ≈ are worked out from the molar mass of the structure shown.

Assays:
HT-29 cells [1] = assay: Intracellular uptake by fluorescence microscopy; assay type: cell-based, Human; details: 7.5 μg/mL, 3 hours, 37°C
How it was run: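 HT-29 cells were seeded at 2.5×10^4 cells/well and incubated overnight at 37°C in 5% CO2. They were exposed to free drug or drug-loaded nanoparticles at 7.5 μg/mL for 3 h at 37°C, with untreated and blank-nanoparticle controls. Cells were rinsed three times with 37°C PBS. Imaging used fluorescence microscopy with 420–490 nm excitation and 490–560 nm emission.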

[2] = In vivo oral administration and pharmacokinetics; parameters: species or system rats; details: plasma, 100 mg/kg
[3] = In vitro drug release by dialysis; assay type: physicochemical; details: pH 2.0, 5.0 and 6.8, after 72 hours
How it was run: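 Dialysis (MWCO 6–8 kDa): 2.5 mL of nanoparticle or free-drug solution (drug 0.2 mg/mL) against 10 mL medium. Media were 0.05 M glycine–HCl pH 2.0, 0.05 M phosphate pH 5.0 and 0.05 M phosphate pH 6.8, each with 1% ascorbic acid and 0.1% BHT. Stirred at 37°C for 72 h; 3.0 mL withdrawn at intervals and replaced. Drug measured by C18 HPLC at 420 nm. Run three times.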

HT-29 cells [4] = assay: In vitro cytotoxicity, MTT assay; assay type: cell-based; details: Homo sapiens, HT-29, read-out: IC50 (half maximal inhibitory concentration)
How it was run: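 HT-29 cells were grown in RPMI-1640 with 10% FBS and 1% penicillin/streptomycin. They were seeded at 3–5×10^4 cells/well and cultured 24 h at 37°C in humid 5% CO2. Drug-loaded and blank nanoparticles were then tested by MTT, with absorbance read at 490 nm. Viability (%) = absorbance of treated cells / absorbance of untreated cells × 100. Triplicates; mean ± SD (n=3).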

COc1cc(/C=C/C(=O)CC(=O)/C=C/c2ccc(O)c(OC)c2)ccc1O [Cur, Curcumin]
fluorescence of cells (cell uptake) (HT-29 cells [1]): relatively faint | Cmax ([2]; male, Sprague Dawley, rat, po): 11000 ± 1170 ng/mL | MRT last ([2]; male, Sprague Dawley, rat, po): 4.33 ± 0.67 h | Tmax ([2]; male, Sprague Dawley, rat, po): 1 h | half-life ([2]; male, Sprague Dawley, rat, po): 0.9 ± 0.89 h | AUC0–24 hours ([2]; oral): 65120 ± 7420 ng·h/mL | release after 72 hours (in words) [3]: completed its release/diffusion | IC50 (HT-29 cells [4]): 28.5 µg/mL (≈ 77.4 µM)
